Results as given in ChEMBL document CHEMBL4152323, “N-(1,3,4-oxadiazol-2-yl)benzamide analogs, bacteriostatic agents against methicillin- and vancomycin-resistant bacteria” (Eur J Med Chem, 2018).
Values after ≈ are worked out from the molar mass of the structure shown. Active and inactive are the calls of the source. No cut-off for these calls is given here.

Columns and labels:
Enterococcus faecalis [1] = test: Bacteriostatic activity against vancomycin-resistant Enterococcus faecalis ATCC 51575 after 20 hrs by broth microdilution method; type: functional; conditions: ATCC 51575, 20 h
In short: (§1)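 Broth microdilution MIC over 128 to 1 μg/mL, run alongside methicillin, linezolid and vancomycin. MIC taken as the lowest concentration with no visible growth.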

Staphylococcus aureus [2] = test: Bacteriostatic activity against methicillin-resistant Staphylococcus aureus ATCC 33592 after 20 hrs by broth microdilution method; type: functional; conditions: ATCC 33592, 20 h; in short: as §1
Listeria monocytogenes = test: Bacteriostatic activity against Listeria monocytogenes ATCC 19115 after 20 hrs by broth microdilution method; type: functional; conditions: ATCC 19115, 20 h
In short: (§2)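 MIC by broth microdilution across 128 to 1 μg/mL in 96-well plates, 37 °C for at least 20 h. MIC is the lowest concentration with no visible growth.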

Staphylococcus aureus [3] = test: Antibacterial activity against Staphylococcus aureus assessed as growth inhibition at 16 ug/ml after 24 hrs; type: functional, organism-based
In short: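 S. aureus grown in Mueller Hinton Broth to early exponential phase, then exposed to compound (16 μg/mL; DMSO stocks 10 mg/mL) or DMSO in duplicate, 37 °C for 24 h. OD600 read; percent normalized OD600 = (X − media blank)/(DMSO control − media blank) × 100.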

Staphylococcus aureus [4] = test: Bacteriostatic activity against Staphylococcus aureus ATCC 25923 after 20 hrs by broth microdilution method; type: functional; conditions: ATCC 25923, 20 h; in short: as §1
Enterococcus faecalis [5] = test: Bacteriostatic activity against Enterococcus faecalis ATCC 29212 after 20 hrs by broth microdilution method; type: functional; conditions: ATCC 29212, 20 h; in short: as §1
Escherichia coli [6] = test: Bacteriostatic activity against AcrAB-tolC deficient Escherichia coli JW5503-1 after 20 hrs by broth microdilution method; type: functional; conditions: JW5503-1, 20 h; in short: as §2
Escherichia coli [7] = test: Bacteriostatic activity against Escherichia coli BW25113 after 20 hrs by broth microdilution method; type: functional; conditions: BW25113, 20 h; in short: as §2
Klebsiella pneumoniae = test: Bacteriostatic activity against Klebsiella pneumoniae BAA 1706 after 20 hrs by broth microdilution method; type: functional; in short: as §2
Acinetobacter baumannii = test: Bacteriostatic activity against Acinetobacter baumannii ATCC 19606 after 20 hrs by broth microdilution method; type: functional; conditions: ATCC 19606 = CIP 70.34 = JCM 6841; in short: as §2
Pseudomonas aeruginosa = test: Bacteriostatic activity against Pseudomonas aeruginosa ATCC 15442 after 20 hrs by broth microdilution method; type: functional; in short: as §2

| Compound | MIC (Enterococcus faecalis [1]) [µg/mL] | MIC (Staphylococcus aureus [2]) [µg/mL] | MIC (Listeria monocytogenes) [µg/mL] | growth inhibition (GI) (Staphylococcus aureus [3]) | MIC (Staphylococcus aureus [4]) [µg/mL] | MIC (Enterococcus faecalis [5]) [µg/mL] | MIC (Escherichia coli [6]) [µg/mL] | MIC (Escherichia coli [7]) [µg/mL] | MIC (Klebsiella pneumoniae) [µg/mL] | MIC (Acinetobacter baumannii) [µg/mL] | MIC (Pseudomonas aeruginosa) [µg/mL] |
| --- | --- | --- | --- | --- | --- | --- | --- | --- | --- | --- | --- |
| C[C@@H]1C[C@H](C)CN(S(=O)(=O)c2ccc(C(=O)Nc3nnc(-c4ccc([N+](=O)[O-])cc4)o3)cc2)C1 (mixture of isomers) | 32 | 16 | 32 | Active | 32 | 64 | – | – | – | – | – |
| C[C@@H]1C[C@H](C)CN(S(=O)(=O)c2ccc(C(=O)Nc3nnc(-c4ccc(F)cc4)o3)cc2)C1 (mixture of isomers) | 4 | 4 | 4 | Active | 4 | 4 | – | – | – | – | – |
| C[C@@H]1C[C@H](C)CN(S(=O)(=O)c2ccc(C(=O)Nc3nnc(-c4cccc(C#N)c4)o3)cc2)C1 (mixture of isomers) | 16 | 8 | 8 | Active | 16 | 32 | – | – | – | – | – |
| COc1ccc(-c2nnc(NC(=O)c3ccc(S(=O)(=O)N4C[C@H](C)C[C@H](C)C4)cc3)o2)cc1 (mixture of isomers) | 4 | 4 | 4 | Active | 4 | 4 | – | – | – | – | – |
| CC[C@H]1OC(=O)[C@H](C)[C@@H](O[C@H]2C[C@@](C)(OC)[C@@H](O)[C@H](C)O2)[C@H](C)[C@@H](O[C@@H]2O[C@H](C)C[C@H](N(C)C)[C@H]2O)[C@](C)(O)C[C@@H](C)C(=O)[C@H](C)[C@@H](O)[C@]1(C)O [ERYTHROMYCIN] | – | – | – | – | – | – | ≤ 1 | 32 (≈ 43.6 µM) | – | – | – |
| COLISTIN | – | – | – | – | – | – | – | – | < 1 | < 1 | < 1 |
